Data: ChEMBL document CHEMBL6134793, “Synthesis and structure-activity study of the antimicrobial lipopeptide brevibacillin” (RSC Med Chem, 2024)
Converted amounts (≈) assume the structure as drawn.

Tests used:
Staphylococcus aureus [1] = experiment: Antimicrobial activity against Staphylococcus aureus ATCC 6538 assessed as growth inhibition by microdilution assay; assay type: functional
Summary of the method: (§1)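 Twofold serial microdilution of peptide (stocks 2 mg mL−1, diluted to 512 μg mL−1 in water with 10% DMSO) in strain medium, about 1 × 10^4 cfu per well. Media: TSB 20 h 37 °C (S. aureus, L. monocytogenes, B. subtilis, E. faecalis); LB 20 h 37 °C (P. aeruginosa, S. enterica, E. coli); Brucella 48 h 37 °C (C. coli). A595 read; MIC = lowest concentration with no visible growth; triplicate.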

Pseudomonas aeruginosa [2] = experiment: Antimicrobial activity against Pseudomonas aeruginosa ATCC […] assessed as diameter of growth inhibition at 128 ug/ml by radial diffusion assay; assay type: functional; conditions: dose 128 µg/ml
Summary of the method: (§2)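 Agar well diffusion. Overnight cultures inoculated at 1% into 0.75% soft agar (TSB for S. aureus, LB for P. aeruginosa). Each well received 80 μL of peptide at 128 μg mL−1 in water with 10% DMSO; 10% DMSO served as negative control. Inhibition zone diameter scored after strain-specific incubation.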

Listeria monocytogenes = experiment: Antimicrobial activity against Listeria monocytogenes ATCC 19111 assessed as growth inhibition by microdilution assay; assay type: functional; summary of the method: as §1
[3] = Antimicrobial activity against Salmonella enterica serovar Newport ATCC 6962 assessed as growth inhibition by microdilution assay; assay type: functional, Salmonella enterica subsp. enterica serovar Newport; summary of the method: as §1
[4] = Cytotoxicity against human Caco-2 cells assessed as inhibition of cell viability incubated for 48 hrs by Cell Titer GLO assay; assay type: toxicity, cell-based
Summary of the method: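 Caco-2 cells in DMEM with 10% FCS, seeded 25 000 per well, adhered overnight, then given peptide at 2–256 μg mL−1 in complete medium for 48 h at 37 °C, 5% CO2. Controls: cisplatin 125 μM; 0.1% DMSO medium. Viability by ATP luminescence (CellTiter-Glo) versus untreated cells; IC50 from dose–response; mean ± SEM of at least three independent experiments.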

Enterococcus faecalis = experiment: Antimicrobial activity against Enterococcus faecalis ATCC 29212 assessed as growth inhibition by microdilution assay; assay type: functional; summary of the method: as §1
Campylobacter coli = experiment: Antimicrobial activity against Campylobacter coli ATCC 33559 assessed as growth inhibition by microdilution assay; assay type: functional; summary of the method: as §1
Staphylococcus aureus [5] = experiment: Antimicrobial activity against Staphylococcus aureus ATCC 6538 assessed as diameter of growth inhibition at 128 ug/ml by radial diffusion assay; assay type: functional; conditions: dose 128 µg/ml; summary of the method: as §2
Clostridium perfringens = experiment: Antimicrobial activity against Clostridium perfringens ATCC 3628 assessed as growth inhibition by microdilution assay; assay type: functional
Summary of the method: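 Broth microdilution: twofold serial peptide dilutions in reinforced clostridial medium (RCM), seeded with about 1 × 10^4 cfu per well, incubated 20 h at 37 °C. Working solution 512 μg mL−1 made from a 2 mg mL−1 stock in water with 10% DMSO. Growth read as absorbance at 595 nm. MIC taken as the lowest concentration giving complete inhibition of visible growth; run in triplicate.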

Bacillus subtilis = experiment: Antimicrobial activity against Bacillus subtilis ATCC 23957 assessed as growth inhibition by microdilution assay; assay type: functional; summary of the method: as §1
Escherichia coli = experiment: Antimicrobial activity against Escherichia coli ATCC 25922 assessed as growth inhibition by microdilution assay; assay type: functional; summary of the method: as §1
[6] = Hemolytic activity in human erythrocytes at 256 ug/ml measured after 1 hr by absorbance based assay relative to control; assay type: toxicity, cell-based, Erythrocyte; conditions: at 256 µg/mL, read-out: Activity
Summary of the method: (§3)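 Washed human donor erythrocytes at 1% hematocrit in PBS pH 7.4 exposed to twofold peptide dilutions (final 2–256 μg mL−1, up to 1% DMSO) for 1 h at 37 °C. After centrifugation, supernatant A405 read. % hemolysis relative to PBS (0%) and 1% Triton X-100 (100%). Triplicate; mean ± SEM.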

[7] = Hemolytic activity in human erythrocytes at 128 ug/ml measured after 1 hr by absorbance based assay relative to control; assay type: toxicity, cell-based, Erythrocyte; conditions: at 128 µg/mL, read-out: Activity; summary of the method: as §3
Pseudomonas aeruginosa [8] = experiment: Antimicrobial activity against Pseudomonas aeruginosa ATCC […] assessed as growth inhibition by microdilution assay; assay type: functional; summary of the method: as §1
Staphylococcus aureus [9] = experiment: Antimicrobial activity against Staphylococcus aureus ATCC 6538 assessed as growth inhibition at 128 ug/ml by radial diffusion assay; assay type: functional, organism-based; conditions: dose 128.0 µg/ml; summary of the method: as §2
Pseudomonas aeruginosa [10] = experiment: Antimicrobial activity against Pseudomonas aeruginosa ATCC […] assessed as growth inhibition at 128 ug/ml by radial diffusion assay; assay type: functional, organism-based; conditions: dose 128.0 µg/ml; summary of the method: as §2

Row | Compound | MIC (Staphylococcus aureus [1]) | Activity (Pseudomonas aeruginosa [2]) | MIC (Listeria monocytogenes) | MIC [3] | IC50 at 48 h [4] | MIC (Enterococcus faecalis) | MIC (Campylobacter coli) | Activity (Staphylococcus aureus [5]) | MIC (Clostridium perfringens) | MIC (Bacillus subtilis) | MIC (Escherichia coli) | hemolysis at 1 h, 256 ug/ml [6] | hemolysis at 1 h, 128 ug/ml [7] | MIC (Pseudomonas aeruginosa [8]) | growth inhibition (qualitative call) (Staphylococcus aureus [9]) | growth inhibition (qualitative call) (Pseudomonas aeruginosa [10])
1 | CC[C@H](C)[C@H](O)C(=O)N[C@H](C(=O)N[C@@H](CC(C)C)C(=O)N[C@H](CCCN)C(=O)N[C@H](C(=O)N[C@H](C(=O)N[C@H](C(=O)N[C@H](CCCCN)C(=O)N[C@H](C(=O)N[C@H](C(=O)N[C@@H](CCCCN)C(=O)N[C@H](Cc1ccc(O)cc1)C(=O)N[C@@H](CC(C)C)C(=O)N[C@H](CO)C(C)C)C(C)C)C(C)C)C(C)C)[C@@H](C)CC)[C@@H](C)CC)C(C)C | 1 µg/mL | 7 mm | 1 µg/mL | > 128 µg/mL | 8.3 µg/mL (≈ 5.19 µM) | 4 µg/mL | 8 µg/mL | 7 mm | 4 µg/mL | 1 µg/mL | > 128 µg/mL | 84% | 53.1% | 1 µg/mL |  | 
2 | C/C=C(/NC(=O)[C@@H](O)[C@@H](C)CC)C(=O)N[C@@H](CC(C)C)C(=O)N[C@H](CCCN)C(=O)N[C@H](C(=O)N[C@H](C(=O)N[C@H](C(=O)N[C@H](CCCCN)C(=O)N[C@H](C(=O)N[C@H](C(=O)N[C@@H](CCCCN)C(=O)N[C@H](Cc1ccc(O)cc1)C(=O)N[C@@H](CC(C)C)C(=O)N[C@H](CO)C(C)C)C(C)C)C(C)C)C(C)C)C(C)C)[C@@H](C)CC | 4 µg/mL | 12 mm | 1 µg/mL | > 128 µg/mL | 25.7 µg/mL (≈ 16.4 µM) | 16 µg/mL | 16 µg/mL | 11 mm | 4 µg/mL | 2 µg/mL | 32 µg/mL |  | 1.65% | 2 µg/mL |  | 
3 | C/C=C(/NC(=O)[C@@H](O)[C@@H](C)CC)C(=O)N[C@@H](CC(C)C)C(=O)N[C@H](CCCN)C(=O)N[C@H](C(=O)N[C@H](C(=O)N[C@H](C(=O)N[C@H](CCCCN)C(=O)N[C@H](C(=O)N[C@H](C(=O)N[C@@H](CCCCN)C(=O)N[C@H](Cc1ccc(O)cc1)C(=O)N[C@@H](CC(C)C)C(=O)N[C@H](C(N)=O)C(C)C)C(C)C)C(C)C)C(C)C)[C@@H](C)CC)[C@@H](C)CC | 8 µg/mL |  | 2 µg/mL | > 128 µg/mL | 16.6 µg/mL (≈ 10.4 µM) | 16 µg/mL | > 128 µg/mL |  | 16 µg/mL | 4 µg/mL | > 128 µg/mL | 30.1% | 11.8% | 4 µg/mL | Not active; Exhibited Small Decrease In Activity | Not active; Exhibited Small Decrease In Activity
4 | CC[C@H](C)[C@H](O)C(=O)N[C@H](C(=O)N[C@@H](CC(C)C)C(=O)N[C@H](CCCN)C(=O)N[C@H](C(=O)N[C@H](C(=O)N[C@H](C(=O)N[C@H](CCCCN)C(=O)N[C@H](C(=O)N[C@H](C(=O)N[C@@H](CCCCN)C(=O)N[C@H](Cc1ccc(O)cc1)C(=O)N[C@@H](CC(C)C)C(=O)N[C@H](CO)C(C)C)C(C)C)C(C)C)C(C)C)[C@@H](C)CC)[C@@H](C)CC)[C@@H](C)O | 2 µg/mL | 12 mm | 4 µg/mL | > 128 µg/mL | 32.2 µg/mL (≈ 20.1 µM) | 16 µg/mL | 16 µg/mL | 11 mm | 4 µg/mL | 1 µg/mL | 32 µg/mL | 4.9% | 1.2% | 2 µg/mL |  | 
5 | C/C=C(/NC(=O)[C@@H](O)[C@@H](C)CC)C(=O)N[C@@H](CC(C)C)C(=O)N[C@H](CCCN)C(=O)N[C@H](C(=O)N[C@H](C(=O)N[C@H](C(=O)N[C@H](CCCCN)C(=O)N[C@H](C(=O)N[C@H](C(=O)N[C@@H](CCCCN)C(=O)N[C@H](Cc1ccc(O)cc1)C(=O)N[C@@H](CC(C)C)C(=O)N[C@H](CO)C(C)C)C(C)C)[C@@H](C)CC)C(C)C)[C@@H](C)CC)[C@@H](C)CC | 2 µg/mL | 12 mm | 1 µg/mL | 64 µg/mL | 6.5 µg/mL (≈ 4.07 µM) | 2 µg/mL | 8 µg/mL | 11 mm | 2 µg/mL | 0.5 µg/mL | 32 µg/mL | 89.9% | 55% | 1 µg/mL |  | 
6 | CC[C@H](C)[C@H](O)C(=O)N[C@@H](CO)C(=O)N[C@@H](CC(C)C)C(=O)N[C@H](CCCN)C(=O)N[C@H](C(=O)N[C@H](C(=O)N[C@H](C(=O)N[C@H](CCCCN)C(=O)N[C@H](C(=O)N[C@H](C(=O)N[C@@H](CCCCN)C(=O)N[C@H](Cc1ccc(O)cc1)C(=O)N[C@@H](CC(C)C)C(=O)N[C@H](CO)C(C)C)C(C)C)C(C)C)C(C)C)[C@@H](C)CC)[C@@H](C)CC | 8 µg/mL | 12 mm | 1 µg/mL | > 128 µg/mL | 42.2 µg/mL (≈ 26.6 µM) | > 128 µg/mL | 32 µg/mL | 11 mm | 8 µg/mL | 2 µg/mL | 32 µg/mL | 4.9% | 1.2% | 4 µg/mL |  | 
7 | CC[C@H](NC(=O)[C@@H](O)[C@@H](C)CC)C(=O)N[C@@H](CC(C)C)C(=O)N[C@H](CCCN)C(=O)N[C@H](C(=O)N[C@H](C(=O)N[C@H](C(=O)N[C@H](CCCCN)C(=O)N[C@H](C(=O)N[C@H](C(=O)N[C@@H](CCCCN)C(=O)N[C@H](Cc1ccc(O)cc1)C(=O)N[C@@H](CC(C)C)C(=O)N[C@H](C(N)=O)C(C)C)C(C)C)C(C)C)C(C)C)[C@@H](C)CC)[C@@H](C)CC | 2 µg/mL | 7 mm | 2 µg/mL | > 128 µg/mL | 11.3 µg/mL (≈ 7.07 µM) | 64 µg/mL | 16 µg/mL | 7 mm | 8 µg/mL | 2 µg/mL | > 128 µg/mL | 38.2% | 23.3% | 2 µg/mL |  | 
8 | CC[C@H](C)[C@H](O)C(=O)N[C@@H](C)C(=O)N[C@@H](CC(C)C)C(=O)N[C@H](CCCN)C(=O)N[C@H](C(=O)N[C@H](C(=O)N[C@H](C(=O)N[C@H](CCCCN)C(=O)N[C@H](C(=O)N[C@H](C(=O)N[C@@H](CCCCN)C(=O)N[C@H](Cc1ccc(O)cc1)C(=O)N[C@@H](CC(C)C)C(=O)N[C@H](CO)C(C)C)C(C)C)C(C)C)C(C)C)[C@@H](C)CC)[C@@H](C)CC | 2 µg/mL | 12 mm | 1 µg/mL | > 128 µg/mL | 13.5 µg/mL (≈ 8.59 µM) | 4 µg/mL | 8 µg/mL | 11 mm | 2 µg/mL | 2 µg/mL | 64 µg/mL |  |  | 1 µg/mL |  | 
9 | CC[C@H](NC(=O)[C@@H](NC(C)=O)[C@@H](C)CC)C(=O)N[C@@H](CC(C)C)C(=O)N[C@H](CCCN)C(=O)N[C@H](C(=O)N[C@H](C(=O)N[C@H](C(=O)N[C@H](CCCCN)C(=O)N[C@H](C(=O)N[C@H](C(=O)N[C@@H](CCCCN)C(=O)N[C@H](Cc1ccc(O)cc1)C(=O)N[C@@H](CC(C)C)C(=O)N[C@H](CO)C(C)C)C(C)C)C(C)C)C(C)C)[C@@H](C)CC)[C@@H](C)CC | 2 µg/mL | 7 mm | 2 µg/mL | > 128 µg/mL | 17.6 µg/mL (≈ 10.8 µM) | 32 µg/mL | 16 µg/mL | 7 mm | 2 µg/mL | 4 µg/mL | > 128 µg/mL | 38.2% | 23.3% | 2 µg/mL |  | 
